# Experimental data collected from several papers.
# Lines come from different studies, so protocols differ.
# Target: Cholinesterase (BCHE, Homo sapiens, UniProt P06276)
# Observed: enzyme activity
# Action: inhibitor
SMILES,assay,system,conditions,IC50
CC(C)(C)c1ccccc1OP(=O)(Oc1ccccc1C(C)(C)C)Oc1ccccc1C(C)(C)C,,liver microsomes,,> 20 µg/mL
CS(=O)(=O)n1cc(Br)c(=O)[nH]c1=O,Ellman,,,195 nM
C=CCn1c2cc(OC(=O)CCCCN3CCN(Cc4ccc(Cl)cc4)CC3)ccc2c2ccnc(C)c21,Ellman,,,674 nM
CC(=O)n1ccc(=O)[nH]c1=O,Ellman,,,270 nM
CC(C)c1ccccc1OP(=O)(Oc1ccccc1C(C)C)Oc1ccccc1C(C)C,,liver microsomes,,> 20 µg/mL
Cc1cc(O)nc(O)n1,Ellman,,,368 nM
C#CCNc1nc(NCCCC2CCN(Cc3ccccc3)CC2)c(C#N)cc1C#N,Ellman,,,1920 nM
C[N+](C)(C)CCCCCCCCCC[N+](C)(C)C,,,,17400 nM
CC(C)(C)c1cccc(OP(=O)(Oc2cccc(C(C)(C)C)c2)Oc2cccc(C(C)(C)C)c2)c1,,liver microsomes,,> 20 µg/mL
C=CCn1c2cc(OC(=O)CCCN3CCN(Cc4ccccc4)CC3)ccc2c2ccnc(C)c21,Ellman,,,163 nM
C[C@@H]1CCCN1CCCCOc1ccc2occc(=O)c2c1,Ellman,,pH 7.4,48500 nM
C=CCn1c2cc(OC(=O)CCCCN3CCN(Cc4ccc(C)cc4)CC3)ccc2c2ccnc(C)c21,Ellman,,,581 nM
O=c1[nH]cc(Br)c(=O)[nH]1,Ellman,,,292 nM
